Data: ChEMBL document CHEMBL1147857, “A chromone analog inhibits TNF-alpha induced expression of cell adhesion molecules on human endothelial cells via blocking NF-kappaB activation” (Bioorg Med Chem, 2007)
Calls of active or inactive are those of the source. No cut-off for these calls is given here.

How the values were obtained:
[1] = Cytotoxicity against HUVEC cells assessed as cell viability at 110 ug/ml after 24 hrs by MTT assay; assay type: cell-based; conditions: human, read-out: Activity
Outline: (§1)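 Primary HUVECs were isolated by mild trypsinization, grown in M-199 with 15% FCS and ECGF, and used at passages 3–4. Cells got compound or 0.25% DMSO vehicle for 24 h. MTT (5 mg/ml) was added for the final 4 h, formazan dissolved in DMSO, and A570 read. Trypan blue exclusion confirmed the result. Runs were done at least 3 times in triplicate wells.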

[2] = test system: HUVEC; assay: Inhibition of TNF-alpha-induced ICAM1 expression in HUVEC cells at 110 ug/ml after 2 hrs by ELISA; assay type: functional; conditions: Homo sapiens
Outline: (§2)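 Cell-ELISA: HUVECs were pretreated with compound for 2 h, then given TNF-α 10 ng/ml for 16 h (ICAM-1, VCAM-1) or 4 h (E-selectin). Cells were fixed in 1% glutaraldehyde and blocked with 3% milk. Specific mAbs were applied overnight at 4 °C, then HRP goat anti-mouse, with OPD substrate at pH 4.5. The reaction was stopped with H2SO4 and A490 read. % inhibition = [1 − A490(compound)/A490(control)] × 100. Three independent experiments.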

[3] = test system: HUVEC; assay: Inhibition of TNF-alpha-induced ICAM1 expression in HUVEC cells after 2 hrs by ELISA; assay type: functional, cell-based; conditions: Homo sapiens; outline: as §2
[4] = test system: Liver microsomes; assay: Inhibition of NADPH-catalyzed lipid peroxidation in Wistar rat liver microsome at 110 ug/ml after 10 mins; assay type: functional
Outline: (§3)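 Liver microsomes came from male Wistar rats of about 200 g. Each mix held microsomes (1 mg protein), 0.025 M Tris-HCl pH 7.5, 3 mM ADP and 0.15 mM FeCl3. Mixes were preincubated 10 min at 37 °C, then 10 min with compound in DMSO. Peroxidation was started with 0.5 mM NADPH and stopped with TCA/HCl/TBA. Samples were heated at 95 °C for 30 min and TBA-reactive substance read at 535 nm.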

[5] = Cytotoxicity against HUVEC cells assessed as cell viability at 90 ug/ml after 24 hrs by MTT assay; assay type: cell-based; conditions: human, read-out: Activity; outline: as §1
[6] = test system: HUVEC; assay: Inhibition of TNF-alpha-induced ICAM1 expression in HUVEC cells at 90 ug/ml after 2 hrs by ELISA; assay type: functional; conditions: Homo sapiens; outline: as §2
[7] = test system: Liver microsomes; assay: Inhibition of NADPH-catalyzed lipid peroxidation in Wistar rat liver microsome at 90 ug/ml after 10 mins; assay type: functional; outline: as §3
[8] = Cytotoxicity against HUVEC cells assessed as cell viability at 80 ug/ml after 24 hrs by MTT assay; assay type: cell-based; conditions: human, read-out: Activity; outline: as §1
[9] = test system: HUVEC; assay: Inhibition of TNF-alpha-induced ICAM1 expression in HUVEC cells at 80 ug/ml after 2 hrs by ELISA; assay type: functional; conditions: Homo sapiens; outline: as §2
[10] = test system: Liver microsomes; assay: Inhibition of NADPH-catalyzed lipid peroxidation in Wistar rat liver microsome at 80 ug/ml after 10 mins; assay type: functional; outline: as §3
[11] = Cytotoxicity against HUVEC cells assessed as cell viability at 70 ug/ml after 24 hrs by MTT assay; assay type: cell-based; conditions: human, read-out: Activity; outline: as §1
[12] = test system: HUVEC; assay: Inhibition of TNF-alpha-induced ICAM1 expression in HUVEC cells at 70 ug/ml after 2 hrs by ELISA; assay type: functional; conditions: Homo sapiens; outline: as §2
[13] = test system: Liver microsomes; assay: Inhibition of NADPH-catalyzed lipid peroxidation in Wistar rat liver microsome at 70 ug/ml after 10 mins; assay type: functional; outline: as §3
[14] = Cytotoxicity against HUVEC cells assessed as cell viability at 60 ug/ml after 24 hrs by MTT assay; assay type: cell-based; conditions: human, read-out: Activity; outline: as §1
[15] = test system: HUVEC; assay: Inhibition of TNF-alpha-induced ICAM1 expression in HUVEC cells at 60 ug/ml after 2 hrs by ELISA; assay type: functional; conditions: Homo sapiens; outline: as §2
[16] = test system: Liver microsomes; assay: Inhibition of NADPH-catalyzed lipid peroxidation in Wistar rat liver microsome at 60 ug/ml after 10 mins; assay type: functional; outline: as §3
[17] = test system: HUVEC; assay: Inhibition of TNF-alpha-induced E-selectin expression in HUVEC cells at 90 ug/ml after 2 hrs by ELISA; assay type: functional; conditions: Homo sapiens; outline: as §2
[18] = test system: HUVEC; assay: Inhibition of TNF-alpha-induced VCAM1 expression in HUVEC cells at 90 ug/ml after 2 hrs by ELISA; assay type: functional; conditions: Homo sapiens; outline: as §2
[19] = test system: HUVEC; assay: Inhibition of TNF-alpha-induced ICAM1 expression in HUVEC cells at 90 ug/ml after 2 hrs by flow cytometry; assay type: functional; conditions: Homo sapiens
Outline: (§4)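 Flow cytometry: HUVECs were pretreated with compound for 2 h, then given TNF-α 10 ng/ml for 16 h (ICAM-1, VCAM-1) or 4 h (E-selectin). Cells were dislodged and stained with mAb (1.0 µg/10^6 cells, 30 min, 4 °C), then FITC goat anti-mouse IgG. Cells were fixed in 1% paraformaldehyde and 20,000 events acquired. Autofluorescence was subtracted and mean fluorescence intensity taken from three independent experiments.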

[20] = test system: HUVEC; assay: Inhibition of TNF-alpha-induced E-selectin expression in HUVEC cells at 90 ug/ml after 2 hrs by flow cytometry; assay type: functional; conditions: Homo sapiens; outline: as §4
[21] = test system: HUVEC; assay: Inhibition of TNF-alpha-induced VCAM1 expression in HUVEC cells at 90 ug/ml after 2 hrs by flow cytometry; assay type: functional; conditions: Homo sapiens; outline: as §4
[22] = test system: HUVEC; assay: Inhibition of TNF-alpha-induced VCAM1 expression in HUVEC cells after 2 hrs by ELISA; assay type: functional, cell-based; conditions: Homo sapiens; outline: as §2
[23] = test system: HUVEC; assay: Inhibition of TNF-alpha-induced E-selectin expression in HUVEC cells after 2 hrs by ELISA; assay type: functional, cell-based; conditions: Homo sapiens; outline: as §2
[24] = test system: Neutrophil; assay: Inhibition of TNF-alpha-induced adhesion of neutrophils to endothelium after 2 hrs by neutrophil adhesion assay; assay type: functional, cell-based; conditions: Homo sapiens
Outline: (§5)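 Static adhesion: HUVEC monolayers were pretreated with compound for 2 h, then given TNF-α 10 ng/ml for 6 h. Neutrophils from healthy donor blood (dextran sedimentation, Ficoll-Hypaque, hypotonic lysis) were added at 6 × 10^4/well and left 1 h at 37 °C. Bound cells were measured with OPD/CTAB/aminotriazole substrate at A490. % inhibition was calculated as for the ELISA. Three independent experiments.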

[25] = test system: Neutrophil; assay: Inhibition of TNF-alpha-induced adhesion of neutrophils to endothelium at 90 ug/ml after 2 hrs by neutrophil adhesion assay; assay type: functional; conditions: Homo sapiens; outline: as §5
[26] = test system: HUVEC; assay: Blockade of TNF-alpha-induced p65 nuclear translocation in HUVEC cells after 2 hrs by Western blot; assay type: functional, cell-based; conditions: Homo sapiens
Outline: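 HUVECs (2 × 10^6) were pretreated with or without compound for 2 h, then given TNF-α 10 ng/ml for 30 min. Extracts ran on 8% SDS-PAGE and were blotted with anti-p65, with γ-tubulin as loading control. Detection used an HRP anti-rabbit secondary and DAB.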

[27] = test system: HUVEC; assay: Inhibition of TNF-alpha-induced NF-kappaB activation in HUVEC after 2 hrs by […] mobility shift assay; assay type: functional, cell-based; conditions: Homo sapiens
Outline: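 HUVECs were pretreated with compound for 2 h, then given TNF-α 10 ng/ml for 30 min. Nuclear extract (10 µg) was incubated with 40–80 fmol of 32P-labelled NF-κB oligonucleotide in HEPES/NaCl/Tris buffer pH 7.5 with poly(dI-dC), 30 min at room temperature. Complexes were resolved on a 4% native gel and seen by autoradiography. Specificity was checked with excess unlabelled oligo.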

[28] = Cytotoxicity against HUVEC cells assessed as cell viability at 100 ug/ml after 24 hrs by MTT assay; assay type: cell-based; conditions: human, read-out: Activity; outline: as §1
[29] = test system: HUVEC; assay: Inhibition of TNF-alpha-induced ICAM1 expression in HUVEC cells at 100 ug/ml after 2 hrs by ELISA; assay type: functional; conditions: Homo sapiens; outline: as §2
[30] = test system: Liver microsomes; assay: Inhibition of NADPH-catalyzed lipid peroxidation in Wistar rat liver microsome at 100 ug/ml after 10 mins; assay type: functional; outline: as §3

`CCCOC(=O)/C=C/c1coc2cc(O)ccc2c1=O` showed a viability at 24 h, 110 ug/ml [1] of 97%, an inhibition at 110 µg/mL [2] of 63.5% and an IC50 [3] of 349 µM. The inhibition [4] was 39.8%.

For `C=CCOC(=O)/C=C/c1coc2ccccc2c1=O`, the viability at 24 h, 90 ug/ml [5] was 95%, the inhibition at 90 µg/mL [6] was 64.5% and the IC50 [3] was 251 µM. It also gave an inhibition [7] of 43.4%.

Work on `CCCOC(=O)/C=C/c1coc2ccccc2c1=O` yielded a viability at 24 h, 80 ug/ml [8] of 97%, an inhibition at 80 µg/mL [9] of 81.8% and an IC50 [3] of 227 µM. For the same compound, the inhibition [10] was 42.5%.

Work on `CC(C)OC(=O)/C=C/c1coc2ccccc2c1=O` yielded a viability at 24 h, 70 ug/ml [11] of 98%, an inhibition at 70 µg/mL [12] of 73.5% and an IC50 [3] of 232 µM. It also gave an inhibition [13] of 50.8%.

Work on `O=c1ccoc2ccccc12` [CHROMONE] yielded a viability at 24 h, 90 ug/ml [5] of 95%, an inhibition at 90 µg/mL [6] of 47.5% and an inhibition [7] of 25.4%.

Compound `CCOC(=O)/C=C/c1coc2cc(O)ccc2c1=O` has a viability at 24 h, 90 ug/ml [5] of 95%, an inhibition at 90 µg/mL [6] of 68.2% and an IC50 [3] of 269 µM. The inhibition [7] was 32.3%.

Work on `CC(C)OC(=O)/C=C/c1coc2cc(O)ccc2c1=O` yielded a viability at 24 h, 60 ug/ml [14] of 96%, an inhibition at 60 µg/mL [15] of 52.5% and an IC50 [3] of 218 µM. For the same compound, the inhibition [16] was 26.2%.

For `CCOC(=O)/C=C/c1coc2ccccc2c1=O`, the inhibition at 90 µg/mL [17] was greater than 95%, the inhibition at 90 µg/mL [18] was greater than 95% and the viability at 24 h, 90 ug/ml [5] was 96%. For the same compound, the inhibition at 90 µg/mL [19] was 95%, the inhibition at 90 µg/mL [20] was 95% and the inhibition at 90 µg/mL [6] was 90%. The IC50 [3] was 184 µM, the inhibition at 90 µg/mL [21] was 95% and the Activity [22] was “Dose-dependent effect”. For the same compound, the Activity [23] was “Dose-dependent effect”, the Activity [24] was “Dose-dependent effect” and the inhibition at 90 µg/mL [25] was 65%. For the same compound, the Activity [26] was “Active”, the Activity [27] was “Active” and the inhibition [7] was 52.9%.

With `C=CCOC(=O)/C=C/c1coc2cc(O)ccc2c1=O` the viability at 24 h, 100 ug/ml [28] was 97%, the inhibition at 100 µg/mL [29] was 55.2% and the IC50 [3] was 273 µM. The inhibition [30] was 13.3%.
